MEKK3 PB1 HTS = modulators of MEKK3-MEK5 PB1 binding, primary screen, biochemical, wildtype MEKK3, multiplex bead flow cytometry, Alexa488-MEK5; Mitogen-activated protein kinase kinase kinase 3 (Homo sapiens), Q99759; bead-based flow cytometry, Alexa488-MEK5 binding to MEKK3; actives lie on both sides; 0 = blocked by unlabeled MEK5, 100 = vehicle; binding response (% of control), % at 10 µM; actives 1.4% (n = 290,000);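 active means binding response more than 3 SD above or below the average of its plate-row segment, actives on both sides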;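 further: Alexa488 bead fluorescence after subtracting the streptavidin-only scavenger bead signal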
MEKK2wt PB1 HTS = modulators of MEK5 binding to wildtype MEKK2, primary screen, biochemical, multiplex bead flow cytometry, Alexa488-MEK5 | Mitogen-activated protein kinase kinase kinase 2 (Homo sapiens), Q9Y2U5 | Alexa488-MEK5 binding to MEKK2 WT; actives lie on both sides | binding response (% of control), % at 10 µM | actives 1.1% (n = 290,000) | AID 1531, 2009; in the data active means binding response below about 67% or above about 130%
MEKK2 mut-MEK5 = MEK5 binding signal on mutant MEKK2 PB1, primary screen, biochemical, multiplex bead flow cytometry, Alexa488-MEK5; AID 1530, 2009; Alexa488-MEK5 binding to MEKK2 mutant; percent response, % at 10 µM; actives 0.35% (n = 290,000); in the data active means percent response above about 24%, passing the limit was not always enough
STK33 inh = inhibitors of purified STK33 kinase, primary screen, biochemical, ADP-Glo luminescence, homogeneous, cell-free; MBP phosphorylation; inhibition, % at 10 µM; actives 0.073% (n = 320,000);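 active means inhibition at or above 25%, using the most active replicate where run in duplicate; inactive means inhibition below 25%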
GSK3 alpha inh = blockers of GSK3A enzyme activity – biochemical, luminescence, cell-free homogeneous, HTS, primary screen | Glycogen synthase kinase-3 alpha (Homo sapiens), P49840 | actives 0.1% (n = 320,000) | GSK-3 alpha kinase, ADP-Glo luminescence, 60 min | inhibition, % at 10 µM | AID 2650, 2010;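 active means more than half of replicates show inhibition above 20%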;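 further: GST-tagged GSK-3 alpha with peptide substrate and 25 µM ATP; 0% = DMSO neutral wells and 100% = GW8510 positive control wells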
GSK3B inh = human GSK3beta kinase inhibitors, primary screen, biochemical, cell-free homogeneous, HTS. Glycogen synthase kinase-3 beta (Homo sapiens), P49841. actives 0.038% (n = 300,000). AID 2097, 2009. GST-GSK3beta kinase, ADP-Glo luminescence, 60 min; hits give low values. activity score (negative = inhibition), % at 10 µM;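 active means more than half of replicate wells score below -50%, meaning over 50% inhibition versus plate controls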;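 further: 0% = median DMSO wells and -100% = median GW8510 positive control wells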
Target sequence (P49841 whole entry, looked up): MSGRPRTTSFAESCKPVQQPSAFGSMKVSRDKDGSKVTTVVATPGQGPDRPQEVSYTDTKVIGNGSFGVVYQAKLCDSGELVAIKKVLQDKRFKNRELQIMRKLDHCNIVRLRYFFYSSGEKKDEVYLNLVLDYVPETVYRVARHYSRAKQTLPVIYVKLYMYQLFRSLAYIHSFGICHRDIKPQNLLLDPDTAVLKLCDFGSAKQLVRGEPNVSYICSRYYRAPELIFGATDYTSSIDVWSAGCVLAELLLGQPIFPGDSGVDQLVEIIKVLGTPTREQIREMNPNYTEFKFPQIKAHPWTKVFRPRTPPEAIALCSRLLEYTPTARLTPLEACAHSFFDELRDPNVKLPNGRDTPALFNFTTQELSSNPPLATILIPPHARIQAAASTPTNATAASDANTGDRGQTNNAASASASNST
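Test system – GST-tagged human GSK3beta kinase, cell-free · Incubation – 60 min enzyme reaction, room temperature · Signal – ADP-Glo luminescence · Also added – peptide substrate and ATP at 25 µM · Controls – DMSO neutral wells and GW8510 at 20 µM as positive · Buffer or medium – Tris/MgCl2 kinase buffer · Measure – Luminescence-derived activity versus plate DMSO and GW8510 wells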
MEKK2wt confirm = modulators of MEK5 binding to wildtype MEKK2, confirmation, biochemical, single concentration, multiplex bead flow cytometry. shares compounds with MEKK3 PB1 HTS. Alexa488-MEK5 binding to MEKK2 WT; actives lie on both sides. binding response (% of control), % at 10 µM. actives 2.4% (n = 5,900). AID 1892, 2009; in the data active means binding response below about 16% or above about 210%; inactive means in between
MEKK2mut confirm = mutant MEKK2 PB1-MEK5 binding signal retest – biochemical, single concentration, multiplex bead flow cytometry, confirmation. actives 2% (n = 5,900). percent response, % at 10 µM. AID 1893, 2009. Alexa488-MEK5 binding to MEKK2 mutant. shares compounds with MEKK3 PB1 HTS; in the data active means percent response mostly above about 71%, no sharp cut-off; inactive means mostly below about 38%;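 further: higher means compound restores mutant binding toward wildtype level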
MEKK3-MEK5 inh = MEKK3 wild-type PB1 binding to MEK5, inhibitors, confirmation, biochemical, bead multiplex flow cytometry, single concentration, wildtype | shares compounds with MEKK3 PB1 HTS | Alexa488-MEK5 binding to MEKK3; hits give low values | binding response (% of control), % at 10 µM | actives 1.8% (n = 5,900);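 active means binding response below 72% of control, or above a set upper limit, though filed actives all read lower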;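 further: 100% = DMSO only wells and 0% = binding blocked by excess unlabeled MEK5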
* marks the source's active call; other numbers are inactive results; / = not tested or not shown; [ ] = dose if it differs, or a comment. Rows were chosen to be rich in hits. Some 2.1% of all compounds tested hit in one or more screens of this group.

SMILES | MEKK3 PB1 HTS | MEKK2wt PB1 HTS | MEKK2 mut-MEK5 | STK33 inh | GSK3 alpha inh | GSK3B inh | MEKK2wt confirm | MEKK2mut confirm | MEKK3-MEK5 inh
S=C(NCCc1ccccc1)NCCc1ccccc1 | 65 | 91 | -2 | 0 | 1 | 3 | / | / | /
CCOc1cccc2sc(N(CCCN(C)C)C(=O)Cc3ccccc3)nc12 | 128 | 180* | 75* | 0 | 12 | -11 | 133 | 31 | 113
NCCSc1c(-c2ccc(Cl)cc2)[nH]c2ccccc12 | 106 | 171* | 51* | -1 | 4 | 1 | 171 | 29 | 106
CC(C)c1ccc(N2C(=O)/C(=C/N(C)C)SC2=S)cc1 | 100 | 62*[inhibitor] | 6 | 0 | 1 | 9 | 85 | -10 | 88
COc1cccc(C(=O)C2CCCN(Cc3cccn3-c3ccccn3)C2)c1 (stereo not given) | 102 | 105 | 7 | -1 | 0 | 2 | / | / | /
CCn1c(SCc2ccccc2F)nnc1-c1ccncc1 | 108 | 109 | 6 | 1 | 1 | -1 | / | / | /
COc1ccc(C(=O)Nc2cc(OC)ccc2OC)cc1 | / | / | / | -1 | 8 | -3 | / | / | /
CCOC(=O)CN1C(=O)S/C(=C/c2ccc(OCc3ccc(C(=O)O)cc3)cc2)C1=O | 90 | 95 | -8 | 0 | -2 | 1 | / | / | /
CCOc1cccc2sc(N(CCCN(C)C)C(=O)c3ccc(C(=O)c4ccccc4)cc3)nc12 | 108 | 161* | 35* | 0 | -1 | 0 | 154 | 23 | 105
CCOC(=O)c1sc(NC(=O)CN2C(=O)NC3(CCCCCCC3)C2=O)c(C(=O)OCC)c1C | 35*[inhibitor] | 25*[inhibitor] | -11 | -1 | -3 | 2 | 100 | 2 | 106
COc1ccc(OCCC(=O)N2CCCCC2)cc1 | / | / | / | -2 | -6 | 0 | / | / | /
Cc1ccnc(NC(=O)/C=C/c2cccs2)c1 | 120 | 178* | 58* | 0 | 0 | 0 | 105 | -7 | 97
COC(=O)c1c(-c2ccc(C(C)(C)C)cc2)csc1NC(=O)C1C2CCC(O2)C1C(=O)O (stereo not given) | 75*[inhibitor] | 92 | -1 | -3 | 0 | -1 | 99 | -1 | 105
COc1cc(OC)c(-c2sc(Nc3ccccc3)n[n+]2-c2ccc(F)cc2)cc1OC | 95 | 88 | -9 | 0 | -2 | 1 | / | / | /
CCCCCCCCNC(C)C(O)c1ccc(SC(C)C)cc1 (stereo not given) | 114 | 142* | 48* | 0 | 4 | -7 | 198 | 51 | 108
CCN1/C(=C/c2ccc3cc(C)ccc3[n+]2CC)Sc2cc(C)ccc21 | 51*[inhibitor] | 11*[inhibitor] | -4 | / | / | / | 31 | -37 | 74
CC(C)(C)C(=O)COC(=O)c1cc2ccccc2cc1O | 67*[inhibitor] | 76 | -18 | -2 | -1 | -3 | 98 | 7 | 102
Cc1ccc(N2CC(=O)N(c3ccc(C)cc3)CC2=O)cc1 | 103 | 96 | -1 | -1 | -2 | 0 | / | / | /
Cc1ccc(C(=O)N/C(=C\c2cccs2)C(=O)NCCc2c[nH]c3ccccc23)cc1 | 129* | 104 | 0 | 0 | -2 | 0 | 97 | -3 | 103
COc1ccc(S(=O)(=O)NCc2cccnc2)cc1C | 99 | 97 | 0 | 1 | -1 | 0 | / | / | /
Cc1cc(Nc2ccc(C)c(Cl)c2)nc(N2CCOCC2)n1 | 130* | 123 | 26 | -1 | -4 | 2 | 106 | -3 | 102
N=c1c2c(-c3ccccc3)c(-c3ccccc3)n(Cc3ccco3)c2ncn1Cc1ccccc1 | 110 | 156* | 17 | -1 | 3 | -13 | 162 | 40 | 105
CCOC(=O)c1cccc(NC(=O)Nc2ccc3c(c2)C(=O)OC3)c1 | 98 | 97 | -4 | -1 | -1 | -4 | / | / | /
CCOC(=O)CCSc1nc(C)c2cc(OC)ccc2n1 | 72*[inhibitor] | 90 | 2 | 2 | 0 | -1 | 80 | -17 | 76
O=C(O)c1ccccc1O | 83 | 100 | 3 | -1 | -2 | -1 | / | / | /
SMILES | MEKK3 PB1 HTS | MEKK2wt PB1 HTS | MEKK2 mut-MEK5 | STK33 inh | GSK3 alpha inh | GSK3B inh | MEKK2wt confirm | MEKK2mut confirm | MEKK3-MEK5 inh
CCOC(=O)c1c(-c2cccc3ccccc23)csc1NC(=O)C1C2CCC(O2)C1C(=O)O (stereo not given) | 113 | 100 | -1 | -2 | -3 | 6 | / | / | /
CC(C)c1ccc(N2C(=O)CC(Sc3ncn[nH]3)C2=O)cc1 (stereo not given) | 107 | 112 | 4 | -2 | 0 | 3 | / | / | /
CCCCc1nc2cc(C(=O)N3CCCC(OCCC)C3)ccc2o1 (stereo not given) | 103 | 101 | 3 | -1 | -3 | -1 | / | / | /
COc1ccccc1NC(=S)NCc1ccc2c(c1)cc(C)n2C | 99 | 98 | -7 | -5 | 2 | 2 | / | / | /
c1cc(OCCCN2CCCCC2)ccc1CN1CCCCC1 | 113 | 190* | 33* | -2 | -2 | 0 | 139 | 31 | 106
O=C(CSc1ncn[nH]1)c1ccc2c(c1)OCCO2 | 77*[inhibitor] | 87 | -7 | 15 | 9 | -1 | 106 | 4 | 105
O=C(CSc1nnc(NC(=O)C2CC(=O)N(c3ccc(F)cc3)C2)s1)NCC1CCCO1 (stereo not given) | 99 | 102 | 0 | 3 | -3 | -3 | / | / | /
O=C(CC1C(=O)NCCN1Cc1ccccc1C(F)(F)F)NCCn1cccn1 (stereo not given) | 108 | 93 | -6 | -2 | -2 | 1 | / | / | /

High-throughput results deposited in PubChem by several laboratories.
